Experimental data pooled from the literature.
Compare with care: the assays were run in different laboratories.
PDE10A: cAMP and cAMP-inhibited cGMP 3',5'-cyclic phosphodiesterase 10A (PDE10A, Homo sapiens, UniProt Q9Y233)
SLC6A3: Sodium-dependent dopamine transporter (SLC6A3, Homo sapiens, UniProt Q01959)

COc1ccc(-c2cccc(Cc3ncnc4cc(OC)c(OC)cc34)c2)cc1OC  inhibition (PDE10A; enzyme activity, inhibitor, FP; 0.1 µM): 85%
CCOC(=O)[C@@]12C[C@@H]1[C@@H](n1cnc3c(NCCCCCc4ccccc4)nc(I)nc31)[C@H](O)[C@@H]2O  inhibition (SLC6A3; ligand displacement, radioligand; 10 µM): 85%
COc1cc2ncnc(Cc3cccc4ccccc34)c2cc1OC  inhibition (PDE10A; enzyme activity, inhibitor, FP; 0.1 µM): 56%
O[C@@H]1[C@H](O)[C@@H]2C[C@@H]2[C@H]1n1cnc2c(NCCC3CC3)nc(I)nc21  inhibition (SLC6A3; ligand displacement, radioligand; 10 µM): 9%
C#Cc1cc(-c2cc(Nc3nc(N[C@@H](C)c4ccc(F)cn4)ncc3Cl)n[nH]2)ccc1C=O  inhibition (Activated CDC42 kinase 1 (TNK2, Homo sapiens, UniProt Q07912); enzyme activity, inhibitor; 0.2 µM): 73.3%
O[C@@H]1[C@H](O)[C@@H]2C[C@@H]2[C@H]1n1cnc2c(NCCC3CC3)ncnc21  inhibition (SLC6A3; transporter uptake, inhibitor, radiometric; HEK293; 20 nM): 50%
COc1ccc2c(Cc3ccc(OC)c(OC)c3)ncnc2c1  inhibition (PDE10A; enzyme activity, inhibitor, FP; 0.1 µM): 22%
CCOC(=O)[C@@]12C[C@@H]1[C@@H](n1cnc3c(NCc4cccc(Cl)c4)nc(C#Cc4ccc(Cl)s4)nc31)[C@H](O)[C@@H]2O  inhibition (SLC6A3; ligand displacement, radioligand; 10 µM): 75%
COc1ccc2c(Cc3cccc(-c4ccccc4)c3)ncnc2c1  inhibition (PDE10A; enzyme activity, inhibitor, FP; 0.1 µM): 22%
CN(C)CCOC(=O)COc1ccc(Cl)cc1  inhibition (Peroxisome proliferator-activated receptor gamma (PPARG, Homo sapiens, UniProt P37231); cell-free assay, TR-FRET; 1 µM): 3.65%
Cc1cc(O)c(-c2ccc([C@@H](C)CN(C)C)cc2)c2c1[nH]c(=O)c1sccc12  inhibition (Serine/threonine-protein kinase ATR (ATR, Homo sapiens, UniProt Q13535); cell-free assay, inhibitor; 0.1 µM, lysate): 8.12%
CCN1/C(=C/C(C)=O)Sc2ccc(F)cc21  inhibition (D(3) dopamine receptor (DRD3, Homo sapiens, UniProt P35462); ligand displacement, radioligand; 10 µM): 0%
NC(=O)CC[C@H](N)C(=O)NCC(=O)NCC(=O)N[C@@H](CC(=O)O)C(=O)N[C@@H](Cc1ccccc1)C(=O)O  inhibition (Angiotensin-converting enzyme (ACE, Homo sapiens, UniProt P12821); enzyme activity, inhibitor; 1.4 mM): 49.9%
CCOC(=O)[C@@]12C[C@@H]1[C@@H](n1cnc3c(NCc4cccc(Cl)c4)nc(I)nc31)[C@H](O)[C@@H]2O  inhibition (SLC6A3; ligand displacement, radioligand; 10 µM): 37%
COc1ccc2ccnc(Cc3ccc(OC)c(OC)c3)c2c1  inhibition (PDE10A; enzyme activity, inhibitor, FP; 0.1 µM): 11%
NC/C(=C\F)COc1cccc(Cn2c(=S)[nH]c(=O)c3[nH]cnc32)c1  inhibition (SLC6A3; ligand displacement, radioligand; 10 µM): < 50%
COc1ccc2c(Cc3cccc(-c4ccccc4)c3)ccnc2c1  inhibition (PDE10A; enzyme activity, inhibitor, FP; 0.1 µM): 22%
CCOC(=O)[C@@]12C[C@@H]1[C@@H](n1ccc3c(NCCCCCCCc4ccccc4)nc(C#Cc4ccccc4)nc31)[C@H](O)[C@@H]2O  inhibition (SLC6A3; ligand displacement, radioligand; 10 µM): 25%
